In ChEMBL document CHEMBL4334491, “Discovery of Benzamidine- and 1-Aminoisoquinoline-Based Human MAS-Related G-Protein-Coupled Receptor X1 (MRGPRX1) Agonists” (J Med Chem, 2019):
The source made the active and inactive calls. The rule behind the calls is not given here.

Assays:
[1] = molecular target: T1, Mas-related G-protein coupled receptor member X1 (Homo sapiens, UniProt Q96LB2); assay: Agonist activity at human MrgprX1 expressed in HEK293 cells incubated for 2 mins by Fluo4AM dye based FLIPR assay relative to BAM8-22; assay type: cell-based
Outline: (§1)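 HEK293 cells stably expressing human MrgprX1 were plated at 25,000/well and grown 2 days. They were loaded with 2 μM Fluo-4 AM plus 1% Trypan Red in HBSS for 50 min at 37°C, then equilibrated 10 min at room temperature. Serially diluted compounds in HBSS were added, with BAM8-22 as positive control. FLIPR imaging ran 2 min, read as max–min fluorescence. EC50 is mean ± SD of ≥4 experiments.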

[2] = molecular target: T1, Mas-related G-protein coupled receptor member X1; assay: Agonist activity at human MrgprX1 expressed in HEK293 cells incubated for 2 mins by Fluo4AM dye based FLIPR assay; assay type: cell-based; outline: as §1
[3] = molecular target: T1, Mas-related G-protein coupled receptor member X1; assay: Agonist activity at human MRGPRX1 in DRG neurons obtained from humanized MrgprX1 mouse assessed as inhibition of high-voltage-activated Ca2+ currents 10 uM at -80 mV holding potential; assay type: functional
Outline: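 DRG neurons from 3–4-week-old humanized MrgprX1 mice were dispase/collagenase-dissociated, cultured with NGF and GDNF, and used after 20–40 h. Whole-cell patch clamp was done in Ba2+/NMDG extracellular solution, pH 7.4, at 21–23°C. Cells were held at −80 mV, stepped to −40 mV, then −60 mV, then −10 mV for 40 ms to evoke HVA currents. Compound was bath-applied; P/4 leak subtraction.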

[4] = molecular target: T1, Mas-related G-protein coupled receptor member X1; assay: Agonist activity at human MrgprX1 expressed in HEK293 cells up to 100 uM incubated for 2 mins by Fluo4AM dye based FLIPR assay relative to BAM8-22; assay type: cell-based; outline: as §1
[5] = Half life in mouse liver microsomes; assay type: ADME, Microsome
[6] = molecular target: T2, Mas-related G-protein coupled receptor member X1 (Mus musculus) (UniProt Q8CIP3); assay: Agonist activity at mouse MRGPRC11 expressed in KNRK cells at 40 uM by Fura2-AM dye based FLIPR assay; assay type: cell-based
T2 sequence (whole entry): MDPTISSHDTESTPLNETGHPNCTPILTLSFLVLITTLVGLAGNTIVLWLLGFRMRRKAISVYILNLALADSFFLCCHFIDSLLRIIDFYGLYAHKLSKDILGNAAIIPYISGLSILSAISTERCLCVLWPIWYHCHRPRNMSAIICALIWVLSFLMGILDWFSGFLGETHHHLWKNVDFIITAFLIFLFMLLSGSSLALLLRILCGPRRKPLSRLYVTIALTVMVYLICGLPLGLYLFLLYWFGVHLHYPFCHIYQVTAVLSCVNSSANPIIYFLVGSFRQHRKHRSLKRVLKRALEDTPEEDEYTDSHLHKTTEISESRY

[7] = molecular target: Delta-type opioid receptor (Rattus norvegicus, UniProt P33533); assay: Displacement of [3H]DADLE from delta opioid receptor in rat brain after 60 mins by liquid scintillation counting method; assay type: tissue-based
Mu-type opioid receptor = Mu-type opioid receptor (Rattus norvegicus, UniProt P33535); assay: Displacement of [3H]DAMGO from mu opioid receptor in rat brain after 60 mins by liquid scintillation counting method; assay type: tissue-based
[8] = molecular target: Kappa-type opioid receptor (Rattus norvegicus, UniProt P34975); assay: Displacement of [3H]U-69,593 from kappa opioid receptor in rat brain after 60 mins by liquid scintillation counting method; assay type: tissue-based
[9] = Selectivity index, ratio of Ki for displacement of [3H]DADLE from delta opioid receptor in rat brain after 60 mins by liquid scintillation counting method to EC50 for agonist activity at human MrgprX1 expressed in HEK293 cells incubated for 2 mins by Fluo4AM dye based FLIPR assay; assay type: cell-based
[10] = Selectivity index, ratio of Ki for displacement of [3H]DAMGO from mu opioid receptor in rat brain after 60 mins by liquid scintillation counting method to EC50 for agonist activity at human MrgprX1 expressed in HEK293 cells incubated for 2 mins by Fluo4AM dye based FLIPR assay; assay type: cell-based
[11] = Selectivity index, ratio of Ki for [3H]U-69,593 from kappa opioid receptor in rat brain after 60 mins by liquid scintillation counting method to EC50 for agonist activity at human MrgprX1 expressed in HEK293 cells incubated for 2 mins by Fluo4AM dye based FLIPR assay; assay type: cell-based
[12] = AUC in CD1 mouse plasma at 10 mg/kg, iv administered as single dose by LC-MS/MS analysis; assay type: ADME, organism-based; conditions: in vivo
Outline: (§2)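 Male CD1 mice (25–30 g) received a single 10 mg/kg iv dose, n=3 per time point, and were killed by CO2 at set times. Plasma came from cardiac-puncture blood spun at 3,000 g for 15 min. Spinal cords were flash frozen. Samples were extracted in acetonitrile with losartan internal standard and quantified by LC/MS/MS. Calibration covered 0.01–10 nmol/mL, built with 1/x-weighted linear regression in naive matrix.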

[13] = AUC in CD1 mouse spinal cord at 10 mg/kg, iv administered as single dose by LC-MS/MS analysis; assay type: ADME, organism-based; conditions: in vivo; outline: as §2
[14] = Ratio of AUC in spinal cord to AUC in plasma of CD1 mouse at 10 mg/kg, iv administered as single dose by LC-MS/MS analysis; assay type: ADME, organism-based; outline: as §2
[15] = Half life in CD1 mouse at 10 mg/kg, iv administered as single dose by LC-MS/MS analysis; assay type: ADME, organism-based; conditions: in vivo; outline: as §2
[16] = molecular target: T1, Mas-related G-protein coupled receptor member X1; assay: Agonist activity at human MRGPRX1 in DRG neurons obtained from humanized MrgprX1 mouse assessed as inhibition of high-voltage-activated Ca2+ currents 5 uM at -80 mV holding potential; assay type: functional
Outline: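 DRG neurons from 3–4-week-old MrgprX1 mice, enzyme-dissociated, cultured with NGF and GDNF and used at 20–40 h. Whole-cell patch clamp of MrgprA3-GFP neurons at 21–23 °C in NMDG-Cl/5 mM BaCl2 bath, pH 7.4. Holding −80 mV, step to −40 mV 20 ms, −60 mV 20 ms, then −10 mV 40 ms evoking HVA current. P/4 leak subtraction. Currents compared before/after bath application.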

T1 sequence (Q96LB2 whole entry): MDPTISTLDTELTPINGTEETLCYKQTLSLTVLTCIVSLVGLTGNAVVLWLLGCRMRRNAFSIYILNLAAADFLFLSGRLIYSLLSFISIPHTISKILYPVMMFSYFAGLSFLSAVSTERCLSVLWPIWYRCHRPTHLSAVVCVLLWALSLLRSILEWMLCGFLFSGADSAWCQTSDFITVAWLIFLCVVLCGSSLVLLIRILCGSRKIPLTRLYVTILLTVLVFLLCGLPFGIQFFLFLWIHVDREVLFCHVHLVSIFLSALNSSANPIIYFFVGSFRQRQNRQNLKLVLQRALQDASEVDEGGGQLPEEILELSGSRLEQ
Mu-type opioid receptor, sequence (P33535 whole entry): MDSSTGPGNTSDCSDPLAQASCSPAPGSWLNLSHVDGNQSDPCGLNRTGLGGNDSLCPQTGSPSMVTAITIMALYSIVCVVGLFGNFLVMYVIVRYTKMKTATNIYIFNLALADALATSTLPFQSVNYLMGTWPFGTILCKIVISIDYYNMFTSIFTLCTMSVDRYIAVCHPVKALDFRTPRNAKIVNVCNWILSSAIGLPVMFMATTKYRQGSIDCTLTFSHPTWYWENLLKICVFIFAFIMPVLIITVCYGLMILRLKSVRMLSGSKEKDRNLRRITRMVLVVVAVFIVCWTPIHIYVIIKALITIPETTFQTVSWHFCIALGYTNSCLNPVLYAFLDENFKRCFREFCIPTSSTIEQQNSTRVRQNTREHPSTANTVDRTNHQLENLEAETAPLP
Kappa-type opioid receptor, sequence (P34975 whole entry): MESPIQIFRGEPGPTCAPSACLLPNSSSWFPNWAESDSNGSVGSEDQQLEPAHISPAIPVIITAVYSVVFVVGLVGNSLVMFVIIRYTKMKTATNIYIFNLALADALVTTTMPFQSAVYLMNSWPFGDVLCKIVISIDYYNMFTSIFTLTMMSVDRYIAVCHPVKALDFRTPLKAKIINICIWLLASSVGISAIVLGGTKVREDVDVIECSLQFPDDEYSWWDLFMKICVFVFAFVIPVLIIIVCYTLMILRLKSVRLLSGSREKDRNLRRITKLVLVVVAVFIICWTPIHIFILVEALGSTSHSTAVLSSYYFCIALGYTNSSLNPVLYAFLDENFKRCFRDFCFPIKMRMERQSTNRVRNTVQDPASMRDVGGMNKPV
Delta-type opioid receptor, sequence (P33533 whole entry): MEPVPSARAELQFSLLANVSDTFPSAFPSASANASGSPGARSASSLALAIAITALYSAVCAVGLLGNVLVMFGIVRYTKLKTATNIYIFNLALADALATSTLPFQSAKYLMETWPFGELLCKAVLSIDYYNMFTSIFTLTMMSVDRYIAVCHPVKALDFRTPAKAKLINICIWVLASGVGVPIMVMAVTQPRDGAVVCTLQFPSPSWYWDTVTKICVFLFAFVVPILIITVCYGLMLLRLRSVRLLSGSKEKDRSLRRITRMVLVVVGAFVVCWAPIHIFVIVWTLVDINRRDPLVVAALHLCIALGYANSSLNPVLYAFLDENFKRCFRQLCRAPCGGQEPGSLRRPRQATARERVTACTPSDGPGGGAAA

| Compound | Emax [1] [%] | EC50 [2] [nM] | other results |
| --- | --- | --- | --- |
| CCCCS(=O)(=O)Nc1ccccc1Oc1ccc(C(=N)N)cc1 | > 95 | 300 |  |
| COc1cc(CNc2ccc3c(N)nccc3c2)ccc1OCc1ccccc1 | > 95 | 3700 |  |
| COc1cc(CNc2ccc(C(=N)N)cc2)ccc1OCc1ccccc1 | > 95 | 510 | inhibition [3]: Active |
| COc1cc(CNc2ccc(C(=N)N)cc2)ccc1OCCC(C)C | > 95 | 1900 |  |
| Cc1ccc(S(=O)(=O)Nc2ccc(C)cc2Oc2ccc(C(=N)N)cc2)cc1 | > 95 | 160 |  |
| COc1cc(CNc2ccccc2C(=N)N)ccc1OCc1ccccc1 |  | > 100000 | Activity [4]: inactive; inhibition [3]: inactive |
| Cc1ccc(NS(=O)(=O)c2ccccc2OC(F)(F)F)c(Oc2ccc(C(=N)N)cc2)c1 | > 95 | 150 |  |
| COc1ccccc1S(=O)(=O)Nc1ccc(C)cc1Oc1ccc2sc(N)nc2c1 |  | > 100000 | Activity [4]: inactive |
| COc1ccccc1S(=O)(=O)Nc1ccc(C)cc1Oc1ccc2c(N)nccc2c1 | > 95 | 50 | half-life [5]: < 15 min; Activity [6]: inactive; Ki [7]: 2470 nM; Ki (Mu-type opioid receptor): 3730 nM; Ki [8]: 12100 nM; Ratio [9]: 50; Ratio [10]: 75; Ratio [11]: 242; AUC [12]: 0.9 µM·h; AUC [13]: 5.66 nmol·h/g; Kp [14]: 6.3; half-life [15]: 19.8 min |
| H-VGRPEWWMDYQKRYG-OH |  |  | inhibition [16]: Active |
| N=C(N)c1ccc(NCc2ccc(OCc3ccccc3)cc2)cc1 | > 95 | 5200 |  |
| COc1ccccc1S(=O)(=O)Nc1ccc(C)cc1Oc1ccc(C(=N)N)cc1 | > 95 | 100 | Ki [7]: 220 nM; Ki (Mu-type opioid receptor): 72.7 nM; Ki [8]: 1430 nM |
| COc1cc(CNc2ccc(C(=N)N)cc2)ccc1OCc1cccnc1 | > 95 | 5200 |  |
| COc1ccccc1S(=O)(=O)Nc1ccc(C)cc1Oc1ccccc1C(=N)N | > 95 | 23000 |  |
| Cc1ccc(NS(=O)(=O)c2ccc(F)cc2)c(Oc2ccc(C(=N)N)cc2)c1 | > 95 | 2100 |  |
| CCCCS(=O)(=O)Nc1cc(C)ccc1Oc1ccc(C(=N)N)cc1 | > 95 | 920 |  |
| COc1cc(CNc2ccc(C(=N)N)cc2)ccc1OCc1ccsc1 | > 95 | 290 |  |
| COc1cc(CNc2ccc(C(=N)N)cc2)ccc1OCc1ccc(-n2cccc2)cc1 | > 95 | 680 |  |
| COc1cc(CNc2cccc(C(=N)N)c2)ccc1OCc1ccccc1 | > 95 | 3300 |  |
| CCCCS(=O)(=O)Nc1ccc(C)cc1Oc1ccc(C(=N)N)cc1 | > 95 | 2200 |  |
| COc1ccccc1S(=O)(=O)Nc1ccc(C)cc1Oc1cccc(C(=N)N)c1 | > 95 | 3600 |  |
